According to ChEMBL document CHEMBL3421565, “β-D-2'-C-Methyl-2,6-diaminopurine Ribonucleoside Phosphoramidates are Potent and Selective Inhibitors of Hepatitis C Virus (HCV) and Are Bioconverted Intracellularly to Bioactive 2,6-Diaminopurine and Guanosine 5'-Triphosphate Forms” (J Med Chem, 2015):
The source made the active and inactive calls. The calls are words filed in the database; no cut-off is given here.

Assays:
Vero = test: (§1) Cytotoxicity against African green monkey Vero cells assessed as reduction in cell viability incubated for 5 days by Cell-titer 96 aqueous one solution cell proliferation assay; format: cell-based; details: chlorocebus sabaeus, vero, 120 h
Hepatitis C virus = test: Antiviral activity against HCV infected in human HuH7 cells assessed as reduction in replicon RNA levels incubated for 5 days by RT-PCR assay; format: functional, organism-based, Hepacivirus hominis; details: Huh-7, 120 h
How it was run: (§2)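 Huh-7 clone B cells carrying HCV replicon RNA, seeded at 3000 cells/well; compounds added in dose response in triplicate right after seeding. Incubated 5 days at 37 °C, 5% CO₂. Total RNA extracted; replicon RNA and rRNA internal control co-amplified by one-step multiplex real-time RT-PCR. Antiviral effect taken as ΔCt versus no-drug control; cytotoxicity read from rRNA reduction.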

[1] = as §1; format: cell-based; details: chlorocebus sabaeus, Vero cells
[2] = (§3) Cytotoxicity against human PBMC assessed as reduction in cell viability incubated for 5 days by Cell-titer 96 aqueous one solution cell proliferation assay; format: cell-based; details: PBMC
[3] = (§4) Cytotoxicity against human CEM cells assessed as reduction in cell viability incubated for 5 days by Cell-titer 96 aqueous one solution cell proliferation assay; format: cell-based, CCRF-CEM; details: CEM cells (CCRF-CEM)
[4] = Cytotoxicity against human HuH7 cells assessed as reduction in rRNA levels incubated for 5 days by RT-PCR assay; format: cell-based, Huh-7; details: for CC50: huh-7, 120 h; how it was run: as §2
HepG2 [5] = test: Mitochondrial toxicity in human HepG2 cells assessed as effect on mitochondrial cytochrome c oxidase subunit 2 DNA level incubated for 14 days by real-time PCR method; format: cell-based; details: hepg2, 336 h
How it was run: (§5)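 HepG2 cells in DMEM with 4.5 g/L glucose and 10% heat-inactivated FBS, seeded at 5000 cells/well on collagen; compounds added 1 day later at final 1–50 μM. Medium and compound renewed every 3–4 days for 14 days; duplicates in two independent experiments. COXII mtDNA and nuclear β-actin DNA measured by real-time PCR, normalised to untreated control; IC₅₀ calculated.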

HepG2 [6] = test: Mitochondrial toxicity in human HepG2 cells assessed as effect on nuclear beta-actin DNA level incubated for 14 days by real-time PCR method; format: cell-based; details: hepg2, 336 h; how it was run: as §5
HepG2 [7] = test: Mitochondrial toxicity in human HepG2 cells assessed as induction of lactic acid levels at 10 uM incubated for 14 days; format: cell-based; details: hepg2, 336 h
How it was run: (§6)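 After 14 days of HepG2 exposure to compound (same culture regimen as the mtDNA assay), lactic acid in culture supernatant quantified with a D-/L-lactic acid kit by absorbance. Results expressed as % lactic acid over % nuclear DNA (β-actin control); mean of triplicates from a single plate.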

Hepatocyte [8] = test: Drug level in human primary hepatocytes treated with 50 uM beta-D-2,6-diaminopurine nucleoside assessed as compound formation incubated for 4 hrs at 37 degC by LC-MS/MS method; format: ADME, cell-based
How it was run: (§7)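 Freshly plated primary human hepatocytes seeded at 1 × 10⁶ per well and acclimated overnight, then given 50 μM compound for 4 h at 37 °C. After two ice-cold PBS washes, extraction ran overnight at −20 °C in 70% methanol with 20 nM ddATP. Dried extracts went to LC–MS/MS for intracellular metabolites, as three replicates from one plate, ±SD.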

Hepacivirus hominis [9] = test: Inhibition of HCV C-terminal His-tagged NS5Bdelta21 enzyme assessed as reduction in NS5B-mediated RNA polymerization using [32P]-GpG primer, RNA template and rNTP nucleotide mix incubated for 120 mins by PAGE method
How it was run: (§8)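 Purified NS5BΔ21 (C-terminal His tag), 1 μM, at 30 °C with 1 μM 20-mer RNA template and 1 μM ³²P-GpG primer. Buffer was 40 mM Tris pH 7.5, 6 mM NaCl, 2 mM MgCl₂. Started with 10 μM NTP mix, 1 μM competing NTP and triphosphate inhibitor at 0–100 μM. Products run on 20% denaturing PAGE and quantified; IC₅₀ calculated.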

[10] = Drug level in human HuH7 cells treated with 50 uM beta-D-2,6-diaminopurine nucleoside assessed as compound formation incubated for 4 hrs at 37 degC by LC-MS/MS method; format: ADME, cell-based; details: huh-7, 4 h
How it was run: (§9)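 Huh-7 cells seeded at 1 × 10⁶ per well and exposed to 50 μM compound after attachment, 4 h at 37 °C. Cells washed twice with ice-cold PBS, then extracted overnight at −20 °C in 70% methanol containing 20 nM ddATP. Supernatants were dried and analysed by LC–MS/MS for parent nucleoside and its mono-, di- and triphosphates (pmol/10⁶ cells).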

Hepacivirus hominis [11] = test: Inhibition of HCV C-terminal His-tagged NS5Bdelta21 enzyme assessed as induction of pausing at sites of GMP incorporation during NS5B-mediated RNA polymerization using [32P]-GpG primer, RNA template and rNTP nucleotide mix incubated for 120 mins by PAGE method
How it was run: as §8, with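 “μM. Stopped at 120 min with EDTA/formamide.” for “μM.”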

[12] = (§10) Drug level in human HuH7 cells treated with 50 uM Isopropyl 3-(2-(((S)-(((2R,3S,4R,5R)-5-(2,6-Diamino-9H-purin-9-yl)-3,4-dihydroxy-4-methyltetrahydrofuran-2-yl)methoxy)-(((S)-1-isopropoxy-1-oxopropan-2-yl)amino)phosphoryl)oxy)-phenyl)propanoate 15c(Sp) and Isopropyl 3-(2-(((R)-(((2R,3S,4R,5R)-5-(2,6-Diamino-9H-purin-9-yl)-3,4-dihydroxy-4-methyltetrahydrofuran-2-yl)methoxy)(((S)-1-isopropoxy-1-oxopropan-2-yl)amino)phosphoryl)oxy)phenyl)propanoate assessed as compound formation incubated for 4 hrs at 37 degC by LC-MS/MS method; format: ADME, cell-based; details: huh-7, 4 h; how it was run: as §9
[13] = Drug level in human HuH7 cells treated with 50 uM Ethyl 3-(2-(((R)-(((2R,3R,4R,5R)-5-(2,6-Diamino-9H-purin-9-yl)-3,4-dihydroxy-4-methyltetrahydrofuran-2-yl)methoxy)(((S)-1-ethoxy-1-oxopropan-2-yl)amino)phosphoryl)oxy)phenyl)-propanoate assessed as compound formation incubated for 4 hrs at 37 degC by LC-MS/MS method; format: ADME, cell-based; details: huh-7, 4 h; how it was run: as §9
Hepatocyte [14] = test: Drug level in human primary hepatocytes treated with 50 uM Ethyl 3-(2-(((R)-(((2R,3R,4R,5R)-5-(2,6-Diamino-9H-purin-9-yl)-3,4-dihydroxy-4-methyltetrahydrofuran-2-yl)methoxy)(((S)-1-ethoxy-1-oxopropan-2-yl)amino)phosphoryl)oxy)phenyl)-propanoate assessed as compound formation incubated for 4 hrs at 37 degC by LC-MS/MS method; format: ADME, cell-based; how it was run: as §7
Hepatocyte [15] = test: as §10, with “primary hepatocytes” for “HuH7 cells”; format: ADME, cell-based; how it was run: as §7
PBMC = test: as §3; format: cell-based; details: pbmc, 120 h
CCRF-CEM = test: as §4; format: cell-based; details: ccrf-cem, 120 h
HepG2 [16] = test: Mitochondrial toxicity in human HepG2 cells assessed as induction of lactic acid levels at 1 uM incubated for 14 days; format: cell-based; details: hepg2, 336 h; how it was run: as §6
HepG2 [17] = test: Mitochondrial toxicity in human HepG2 cells assessed as induction of lactic acid levels at 50 uM incubated for 14 days; format: cell-based; details: hepg2, 336 h; how it was run: as §6
HepG2 [18] = test: Toxicity in human HepG2 cells assessed as increase in cell death at 10 uM; format: cell-based; details: hepg2, 10 µM

| Structure (SMILES) | CC50 (Vero) | EC50 (Hepatitis C virus) | EC90 (Hepatitis C virus) | CC50 (PBMC) | CC50 (CCRF-CEM) | CC50 [4] | other results |
| --- | --- | --- | --- | --- | --- | --- | --- |
| CCOC(=O)CCc1ccccc1O[P@@](=O)(N[C@@H](C)C(=O)OC(C)C)OC[C@H]1O[C@@H](n2cnc3c(N)nc(N)nc32)[C@](C)(O)[C@H]1O | > 100 µM | 2.4 µM | 8.2 µM | – | – | – | – |
| CCOC(=O)CCc1ccccc1OP(=O)(OC[C@H]1O[C@@H](n2cnc3c(N)nc(N)nc32)[C@](C)(O)[C@@H]1O)Oc1ccccc1CCC(=O)OCC | – | > 10 µM | > 10 µM | – | – | – | CC50 at 120 h [1]: 90 µM; CC50 at 120 h [2]: 64 µM; CC50 at 120 h [3]: 25 µM; CC50 at 120 h ([4]; HuH7 cells): > 10 µM |
| Nc1ccn([C@@H]2CS[C@H](CO)O2)c(=O)n1 [LAMIVUDINE] | – | – | – | – | – | – | CC50 (HepG2 [5]): > 10 µM; CC50 (HepG2 [6]): > 10 µM; Activity (HepG2 [7]): 91% |
| Nc1ccn([C@H]2CC[C@@H](CO)O2)c(=O)n1 [ZALCITABINE] | – | – | – | – | – | – | CC50 (HepG2 [5]): < 10 µM; CC50 (HepG2 [6]): < 10 µM; Activity (HepG2 [7]): 220% |
| C[C@@]1(O)[C@H](O)[C@@H](COP(=O)(O)OP(=O)(O)OP(=O)(O)O)O[C@H]1n1cnc2c(=O)[nH]c(N)nc21 [INX-09114] | – | – | – | – | – | – | Drug metabolism (Hepatocyte [8]): metabolite_detected; inhibition (Hepacivirus hominis [9]): Dose-dependent effect; Drug metabolism [10]: metabolite_detected; inhibition (Hepacivirus hominis [11]): Active; Drug metabolism [12]: metabolite_detected; Drug metabolism [13]: metabolite_detected; Drug metabolism (Hepatocyte [14]): metabolite_detected; Drug metabolism (Hepatocyte [15]): metabolite_detected |
| CCOC(=O)CCc1ccccc1OP(=O)(N[C@@H](C)C(=O)OCC)OC[C@H]1O[C@@H](n2cnc3c(N)nc(N)nc32)[C@]2(C)OC(=O)O[C@@H]12 (stereo partly drawn) | > 100 µM | 2.8 µM | 8.5 µM | > 100 µM | > 100 µM | > 10 µM | – |
| CC(C)OC(=O)CCc1ccccc1O[P@](=O)(N[C@@H](C)C(=O)OC(C)C)OC[C@H]1O[C@@H](n2cnc3c(N)nc(N)nc32)[C@](C)(O)[C@H]1O | – | 0.9 µM | 2.8 µM | > 100 µM | 40 µM | – | – |
| CCOC(=O)[C@H](C)N[P@](=O)(OC[C@H]1O[C@@H](n2cnc3c(N)nc(N)nc32)[C@](C)(O)[C@H]1O)Oc1ccccc1CCC(=O)OC(C)C | – | 9.1 µM | 26 µM | – | – | > 10 µM | – |
| CCOC(=O)[C@H](C)N[P@@](=O)(OC[C@H]1O[C@@H](n2cnc3c(N)nc(N)nc32)[C@](C)(O)[C@H]1O)Oc1ccccc1CCC(=O)OC(C)C | – | 1.4 µM | 6.9 µM | > 100 µM | > 100 µM | – | – |
| CCOC(=O)[C@H](C)NP(=O)(OC[C@H]1O[C@@H](n2cnc3c(N)nc(N)nc32)[C@](C)(O)[C@@H]1O)Oc1ccccc1 (stereo partly drawn) | > 100 µM | 0.9 µM | 4 µM | > 100 µM | > 100 µM | > 10 µM | Activity (HepG2 [16]): 100%; Activity (HepG2 [17]): 90%; CC50 (HepG2 [5]): > 50 µM; CC50 (HepG2 [6]): > 50 µM; Activity (HepG2 [7]): 140% |
| C[C@@]1(O)[C@H](O)[C@@H](CO)O[C@H]1n1cnc2c(N)nc(N)nc21 | > 100 µM | 5.4 µM | > 10 µM | > 100 µM | > 100 µM | > 33 µM | Activity (HepG2 [16]): 110%; Activity (HepG2 [17]): 110%; CC50 (HepG2 [5]): > 50 µM; CC50 (HepG2 [6]): > 50 µM; Activity (HepG2 [7]): 170% |
| CCOC(=O)CCc1ccccc1O[P@](=O)(N[C@@H](C)C(=O)OCC)OC[C@H]1O[C@@H](n2cnc3c(N)nc(N)nc32)[C@](C)(O)[C@H]1O | – | 2.7 µM | 8.7 µM | > 100 µM | – | – | – |
| CCOC(=O)CCc1ccccc1OP(=O)(N[C@@H](C)C(=O)OC(C)C)OC[C@H]1O[C@@H](n2cnc3c(N)nc(N)nc32)[C@](C)(O)[C@H]1O (stereo partly drawn) | – | 2.2 µM | 9 µM | – | – | – | – |
| CCOC(=O)CCc1ccccc1OP(=O)(N[C@@H](C)C(=O)OCC)OC[C@H]1O[C@@H](n2cnc3c(N)nc(N)nc32)[C@](C)(O)[C@H]1O (mixture of isomers) | – | 2.3 µM | 7.3 µM | – | > 100 µM | > 10 µM | – |
| COc1nc(N)nc2c1ncn2[C@@H]1O[C@H](COP(=O)(N[C@@H](C)C(=O)OCC(C)(C)C)Oc2cccc3ccccc23)[C@@H](O)[C@@]1(C)O (stereo partly drawn) [BMS-986094] | 14 µM | 0.02 µM | 0.04 µM | 4.7 µM | 8.7 µM | 0.8 µM | Activity (HepG2 [18]): Toxic; Activity (HepG2 [16]): 190%; CC50 (HepG2 [5]): 4.7 µM; CC50 (HepG2 [6]): < 1 µM |
| CCOC(=O)CCc1ccccc1O[P@](=O)(N[C@@H](C)C(=O)OC(C)C)OC[C@H]1O[C@@H](n2cnc3c(N)nc(N)nc32)[C@](C)(O)[C@H]1O | – | 4.7 µM | 9.7 µM | > 100 µM | > 100 µM | > 10 µM | – |
| CCOC(=O)[C@H](C)NP(=O)(OC[C@H]1O[C@@H](n2cnc3c(N)nc(N)nc32)[C@](C)(O)[C@H]1O)Oc1ccccc1CCC(=O)OC(C)C (stereo partly drawn) | > 100 µM | 1.7 µM | 8 µM | – | – | – | – |
| CC(C)OC(=O)CCc1ccccc1O[P@@](=O)(N[C@@H](C)C(=O)OC(C)C)OC[C@H]1O[C@@H](n2cnc3c(N)nc(N)nc32)[C@](C)(O)[C@H]1O | – | 1 µM | 2.7 µM | – | > 100 µM | > 10 µM | – |
